In ChEMBL document CHEMBL3351454, “Design, synthesis, antimicrobial evaluation and molecular docking studies of some new thiophene, pyrazole and pyridone derivatives bearing sulfisoxazole moiety” (2014):
Values after ≈ are worked out from the molar mass of the structure shown.

What was measured:
Format in all cases: functional
Streptococcus pneumoniae [1] = test: Antimicrobial activity against Streptococcus pneumoniae RCMB 010010 assessed as inhibition zone at 5 mg/ml after 24 hrs; details: RCMB 010010, 24 h, read-out: IZ
In short: (§1)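 Agar diffusion on nutrient agar seeded with 10^6 CFU/mL bacteria. Filter-paper disks were loaded with 100 µL of a 5 mg/mL compound solution in DMF, with a DMF-only control. Incubation was 37 °C for 24 h. Inhibition zone in mm (mean ± SD, triplicate plates) was measured beyond the 6 mm diameter.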

Streptococcus pneumoniae [2] = test: Antimicrobial activity against Streptococcus pneumoniae RCMB 010010 assessed as absence of turbidity after 24 hrs; details: RCMB 010010, 24 h
In short: (§2)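 Broth microdilution in Müller–Hinton broth. DMF stocks at 1000 µg/mL were diluted in broth to give twofold serial dilutions over 500–0.007 µg/mL. Bacterial inoculum was about 10^6 CFU/mL in 96-well plates, sealed and incubated at 37 °C for 24 h in a humid chamber. MIC was taken as the lowest concentration with no visible turbidity. DMF and uninoculated-medium controls were included. Only compounds giving zones >10 mm were tested.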

Bacillus subtilis [3] = test: Antimicrobial activity against Bacillis subtilis RCMB 010067 assessed as inhibition zone at 5 mg/ml after 24 hrs; details: RCMB 010067, 24 h, read-out: IZ; in short: as §1
Bacillus subtilis [4] = test: Antimicrobial activity against Bacillis subtilis RCMB 010067 assessed as absence of turbidity after 24 hrs; details: RCMB 010067, 24 h; in short: as §2
[5] = tested on: Staphylococcus epidermidis; test: Antimicrobial activity against Staphylococcus epidermidis RCMB 010024 assessed as inhibition zone at 5 mg/ml after 24 hrs; details: RCMB 010024, 24 h, read-out: IZ; in short: as §1
[6] = tested on: Staphylococcus epidermidis; test: Antimicrobial activity against Staphylococcus epidermidis RCMB 010024 assessed as absence of turbidity after 24 hrs; details: RCMB 010024, 24 h; in short: as §2
Escherichia coli [7] = test: Antimicrobial activity against Escherichia coli RCMB 010052 assessed as inhibition zone at 5 mg/ml after 24 hrs; details: RCMB 010052, 24 h, read-out: IZ; in short: as §1
Escherichia coli [8] = test: Antimicrobial activity against Escherichia coli RCMB 010052 assessed as absence of turbidity after 24 hrs; details: RCMB 010052, 24 h; in short: as §2
Proteus vulgaris [9] = test: Antimicrobial activity against Proteus vulgaris RCMB 010085 assessed as inhibition zone at 5 mg/ml after 24 hrs; details: RCMB 010085, 24 h, read-out: IZ; in short: as §1
Proteus vulgaris [10] = test: Antimicrobial activity against Proteus vulgaris RCMB 010085 assessed as absence of turbidity after 24 hrs; details: RCMB 010085, 24 h; in short: as §2
Klebsiella pneumoniae [11] = test: Antimicrobial activity against Klebsiella pneumoniae RCMB 010093 assessed as inhibition zone at 5 mg/ml after 24 hrs; details: RCMB 010093, 24 h, read-out: IZ; in short: as §1
Klebsiella pneumoniae [12] = test: Antimicrobial activity against Klebsiella pneumoniae RCMB 010093 assessed as absence of turbidity after 24 hrs; details: RCMB 010093, 24 h; in short: as §2
Aspergillus fumigatus [13] = test: Antifungal activity against Aspergillus fumigatus RCMB 02568 assessed as inhibition zone at 5 mg/ml after 48 hrs; details: RCMB 02568, 48 h, read-out: IZ
In short: (§3)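 Disk diffusion on nutrient agar seeded with 10^4 CFU/mL fungus. Sterile filter-paper disks carried 100 µL of a 5 mg/mL DMF solution, and DMF alone served as control. Plates were incubated at 25 °C for 48 h. Mean inhibition zone in mm ± SD was read beyond the 6 mm diameter, in triplicate.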

Aspergillus fumigatus [14] = test: Antifungal activity against Aspergillus fumigatus RCMB 02568 assessed as absence of turbidity after 48 hrs; details: RCMB 02568, 48 h
In short: (§4)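 Broth microdilution in Sabouraud liquid medium. DMF stocks at 1000 µg/mL were diluted in broth to give twofold serial dilutions over 500–0.007 µg/mL. Fungal inoculum was about 10^4 CFU/mL in 96-well plates, sealed and incubated at 25 °C for 48 h in a humid chamber. MIC was taken as the lowest concentration with no visible turbidity. DMF and uninoculated-medium controls were included.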

[15] = tested on: Syncephalastrum racemosum; test: Antifungal activity against Syncephalastrum racemosum RCMB 05922 assessed as inhibition zone at 5 mg/ml after 48 hrs; details: RCMB 05922, 48 h, read-out: IZ
[16] = tested on: Syncephalastrum racemosum; test: Antifungal activity against Syncephalastrum racemosum RCMB 05922 assessed as absence of turbidity after 48 hrs; details: RCMB 05922, 48 h
Geotrichum candidum [17] = test: Antifungal activity against Geotrichum candidum RCMB 05097 assessed as inhibition zone at 5 mg/ml after 48 hrs; details: RCMB 05097, 48 h, read-out: IZ; in short: as §3
Geotrichum candidum [18] = test: Antifungal activity against Geotrichum candidum RCMB 05097 assessed as absence of turbidity after 48 hrs; details: RCMB 05097, 48 h; in short: as §4

SMILES | zone of inhibition at 5000 µg/mL (Streptococcus pneumoniae [1]) | MIC (Streptococcus pneumoniae [2]) | zone of inhibition at 5000 µg/mL (Bacillus subtilis [3]) | MIC (Bacillus subtilis [4]) | zone of inhibition at 5000 µg/mL [5] | MIC [6] | zone of inhibition at 5000 µg/mL (Escherichia coli [7]) | MIC (Escherichia coli [8]) | zone of inhibition at 5000 µg/mL (Proteus vulgaris [9]) | MIC (Proteus vulgaris [10]) | zone of inhibition at 5000 µg/mL (Klebsiella pneumoniae [11]) | MIC (Klebsiella pneumoniae [12]) | zone of inhibition at 5000 µg/mL (Aspergillus fumigatus [13]) | MIC (Aspergillus fumigatus [14]) | zone of inhibition at 5000 µg/mL [15] | MIC [16] | zone of inhibition at 5000 µg/mL (Geotrichum candidum [17]) | MIC (Geotrichum candidum [18])
Cc1noc(NS(=O)(=O)c2ccc(-n3c(S)c(C#N)c(-c4ccc(Cl)cc4)c(C#N)c3=O)cc2)c1C | 22.3 mm | 0.49 µg/mL (≈ 0.911 µM) | 24.4 mm | 0.12 µg/mL (≈ 0.223 µM) | 20.2 mm | 0.49 µg/mL (≈ 0.911 µM) | 20.6 mm | 0.98 µg/mL (≈ 1.82 µM) | 19.3 mm | 3.9 µg/mL (≈ 7.25 µM) | 23.2 mm | 0.24 µg/mL (≈ 0.446 µM) | 21.6 mm | 0.98 µg/mL (≈ 1.82 µM) | 20.2 mm | 1.95 µg/mL (≈ 3.62 µM) | 22.8 mm | 0.24 µg/mL (≈ 0.446 µM)
Cc1noc(NS(=O)(=O)c2ccc(NC(=O)/C(C#N)=C/c3ccccc3)cc2)c1C | 18.4 mm | 7.81 µg/mL (≈ 18.5 µM) | 20.3 mm | 1.95 µg/mL (≈ 4.62 µM) | 19.1 mm | 3.9 µg/mL (≈ 9.23 µM) | 20.6 mm | 1.95 µg/mL (≈ 4.62 µM) | 18 mm | 7.81 µg/mL (≈ 18.5 µM) | 21.9 mm | 0.49 µg/mL (≈ 1.16 µM) | 17.1 mm | 15.6 µg/mL (≈ 37 µM) | 18.8 mm | 7.81 µg/mL (≈ 18.5 µM) | 20.9 mm | 0.98 µg/mL (≈ 2.32 µM)
COc1ccc(-c2[nH]nc(N)c2C(=O)Nc2ccc(S(=O)(=O)Nc3onc(C)c3C)cc2)cc1 | 22 mm | 0.49 µg/mL (≈ 1.02 µM) | 20.4 mm | 1.95 µg/mL (≈ 4.04 µM) | 18.9 mm | 3.9 µg/mL (≈ 8.08 µM) | 17.8 mm | 7.81 µg/mL (≈ 16.2 µM) | 19.6 mm | 1.95 µg/mL (≈ 4.04 µM) | 17.1 mm | 15.6 µg/mL (≈ 32.4 µM) | 26.1 mm | 0.03 µg/mL (≈ 0.0622 µM) | 24.4 mm | 0.12 µg/mL (≈ 0.249 µM) | 13.6 mm | 125 µg/mL (≈ 259 µM)
Cc1noc(NS(=O)(=O)c2ccc(-n3c(S)c(C#N)c(-c4ccco4)c(C#N)c3=O)cc2)c1C | 22.6 mm | 0.24 µg/mL (≈ 0.486 µM) | 23.6 mm | 0.12 µg/mL (≈ 0.243 µM) | 21.4 mm | 0.98 µg/mL (≈ 1.99 µM) | 21.6 mm | 0.98 µg/mL (≈ 1.99 µM) | 18.3 mm | 7.81 µg/mL (≈ 15.8 µM) | 22.6 mm | 0.24 µg/mL (≈ 0.486 µM) | 22 mm | 0.49 µg/mL (≈ 0.993 µM) | 20.6 mm | 0.98 µg/mL (≈ 1.99 µM) | 24.3 mm | 0.12 µg/mL (≈ 0.243 µM)
Cc1noc(NS(=O)(=O)c2ccc(-n3c(S)c(C#N)c(-c4cccnc4)c(C#N)c3=O)cc2)c1C | 21.3 mm | 0.98 µg/mL (≈ 1.94 µM) | 22.6 mm | 0.24 µg/mL (≈ 0.476 µM) | 20 mm | 1.95 µg/mL (≈ 3.86 µM) | 19.2 mm | 3.9 µg/mL (≈ 7.73 µM) | 17.6 mm | 7.81 µg/mL (≈ 15.5 µM) | 21 mm | 0.98 µg/mL (≈ 1.94 µM) | 21.2 mm | 0.98 µg/mL (≈ 1.94 µM) | 19.2 mm | 3.9 µg/mL (≈ 7.73 µM) | 22 mm | 0.49 µg/mL (≈ 0.971 µM)
Cc1noc(NS(=O)(=O)c2ccc(NC(=O)c3cn[nH]c3N)cc2)c1C | 17.8 mm | 7.81 µg/mL (≈ 20.7 µM) | 18 mm | 7.81 µg/mL (≈ 20.7 µM) | 16.1 mm | 31.2 µg/mL (≈ 83 µM) | 13 mm | 125 µg/mL (≈ 332 µM) | 11 mm | 500 µg/mL (≈ 1330 µM) | 14.6 mm | 125 µg/mL (≈ 332 µM) | 18.6 mm | 7.81 µg/mL (≈ 20.7 µM) | 17.2 mm | 15.6 µg/mL (≈ 41.5 µM) | 18.9 mm | 7.81 µg/mL (≈ 20.7 µM)
CC(=O)OC[C@H]1O[C@@H](Sc2c(C#N)c(-c3ccc(Cl)cc3)c(C#N)c(=O)n2-c2ccc(S(=O)(=O)Nc3onc(C)c3C)cc2)[C@H](OC(C)=O)[C@@H](OC(C)=O)[C@@H]1OC(C)=O | 25.1 mm | 0.06 µg/mL (≈ 0.0691 µM) | 29.8 mm | 0.007 µg/mL (≈ 0.00806 µM) | 24.2 mm | 0.12 µg/mL (≈ 0.138 µM) | 23.2 mm | 0.24 µg/mL (≈ 0.276 µM) | 21.2 mm | 0.98 µg/mL (≈ 1.13 µM) | 25.8 mm | 0.03 µg/mL (≈ 0.0346 µM) | 22.3 mm | 0.49 µg/mL (≈ 0.564 µM) | 20.3 mm | 3.9 µg/mL (≈ 4.49 µM) | 25.8 mm | 0.03 µg/mL (≈ 0.0346 µM)
CNc1sc(C(C)=O)c(N)c1C(=O)Nc1ccc(S(=O)(=O)Nc2onc(C)c2C)cc1 | 16.6 mm | 16.6 µg/mL (≈ 35.9 µM) | 19.1 mm | 3.9 µg/mL (≈ 8.41 µM) | 18.7 mm | 7.81 µg/mL (≈ 16.8 µM) | 17.1 mm | 15.6 µg/mL (≈ 33.7 µM) | 18.2 mm | 3.9 µg/mL (≈ 8.41 µM) | 16.9 mm | 15.6 µg/mL (≈ 33.7 µM) | 15.8 mm | 62.5 µg/mL (≈ 135 µM) | 14.1 mm | 62.5 µg/mL (≈ 135 µM) | 16.4 mm | 31.2 µg/mL (≈ 67.4 µM)
